From ChEMBL document CHEMBL1158040, “Biological activities and 3D QSAR studies of a series of Delisea pulchra (cf. fimbriata) derived natural products” (J Nat Prod, 2006)
Converted amounts (≈) assume the structure as drawn. The source made the active and inactive calls. The calls are words filed in the database; no cut-off is given here.

How the values were obtained:
[1] = Selectivity index, ratio of IC50 for human KB cells to IC50 for Plasmodium falciparum D6; type: toxicity, cell-based; details: KB cells versus Plasmodium falciparum D6, read-out: Ratio IC50
Procedure, shortened: (§1)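 Plasmodium falciparum clones were assayed in vitro: D6 (chloroquine-sensitive) and W2 (chloroquine-resistant). IC50 is in μg/mL. The selectivity index is the ratio of the antimalarial to the cytotoxic activity.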

KB [2] = experiment: Cytotoxicity against human KB cells; type: functional; details: read-out: ED50 (the source's name)
[3] = Selectivity index, ratio of IC50 for human KB cells to IC50 for Plasmodium falciparum W2; type: toxicity, cell-based; details: KB cells versus Plasmodium falciparum W2, read-out: Ratio IC50; procedure, shortened: as §1
Plasmodium falciparum [4] = experiment: Antimalarial activity against chloroquine-sensitive Plasmodium falciparum D6; type: functional, organism-based
Procedure, shortened: (§2)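 In vitro growth inhibition of Plasmodium falciparum clones D6 (chloroquine-sensitive) and W2 (chloroquine-resistant); IC50 reported in μg/mL.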

Plasmodium falciparum [5] = experiment: Antimalarial activity against chloroquine-resistant Plasmodium falciparum W2; type: functional, organism-based; procedure, shortened: as §2
Micrococcus luteus [6] = experiment: Antimicrobial activity against Micrococcus luteus at 0.1 ug; type: functional, organism-based
Procedure, shortened: (§3)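 Direct bioautography: each compound is spotted onto TLC plates and the solvent evaporated. The test organism is then grown directly on the plate. Growth inhibition is scored at the spot as active (+) or very active (++). Where a number is given, it is the radius in mm of the inhibition zone around the spot.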

HT-1080 = experiment: Cytotoxicity against human HT1080 cells; type: functional; details: read-out: ED50 (the source's name)
Escherichia coli [7] = experiment: Antimicrobial activity against Escherichia coli at 1 ug; type: functional, organism-based; procedure, shortened: as §3
KB [8] = experiment: Cytotoxicity against vinblastine-resistant human KB cells; type: functional; details: read-out: ED50 (the source's name)
Procedure, shortened: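 The vinblastine-resistant KB-V1 line was tested both with and without added vinblastine in the cultured tumour-cell cytotoxicity panel. Results are reported as ED50.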

Micrococcus luteus [9] = experiment: Antimicrobial activity against Micrococcus luteus at 10 ug; type: functional, organism-based; procedure, shortened: as §3
Bacillus subtilis [10] = experiment: Antimicrobial activity against Bacillus subtilis at 10 ug; type: functional, organism-based; procedure, shortened: as §3
Escherichia coli [11] = experiment: Antimicrobial activity against Escherichia coli at 0.1 ug; type: functional, organism-based; procedure, shortened: as §3
ZR-75-1 = experiment: Cytotoxicity against human ZR-75-1 cells; type: functional; details: read-out: ED50 (the source's name)
LNCaP = experiment: Cytotoxicity against human LNCAP cells; type: functional; details: read-out: ED50 (the source's name)
Penicillium oxalicum [12] = experiment: Antimicrobial activity against Penicillium oxalicum at 5 ug; type: functional; details: read-out: IZ; procedure, shortened: as §3
Escherichia coli [13] = experiment: Antimicrobial activity against Escherichia coli at 5 ug; type: functional, organism-based; procedure, shortened: as §3
Escherichia coli [14] = experiment: Antimicrobial activity against Escherichia coli at 10 ug; type: functional, organism-based; procedure, shortened: as §3
Plasmodium falciparum [15] = experiment: Antimalarial activity against chloroquine-sensitive Plasmodium falciparum D6 at 10 ug/ml; type: functional
Bacillus subtilis [16] = experiment: Antimicrobial activity against Bacillus subtilis at 1 ug; type: functional, organism-based; procedure, shortened: as §3
[17] = Cytotoxicity against human U373 cells; type: functional, U-373MG ATCC; details: U373 MG, read-out: ED50 (the source's name)
[18] = Cytotoxicity against human BCA1 cells; type: functional; details: read-out: ED50 (the source's name)
[19] = Cytotoxicity against human Col1 cells; type: functional; details: read-out: ED50 (the source's name)
Micrococcus luteus [20] = experiment: Antimicrobial activity against Micrococcus luteus at 1 ug; type: functional, organism-based; procedure, shortened: as §3
A-431 = experiment: Cytotoxicity against human A431 cells; type: functional; details: read-out: ED50 (the source's name)
KB [21] = experiment: Cytotoxicity against vinblastine-sensitive human KB cells; type: functional; details: read-out: ED50 (the source's name)
Penicillium oxalicum [22] = experiment: Antimicrobial activity against Penicillium oxalicum at 1 ug; type: functional; details: for zone of inhibition at 1 µg/disc: read-out: IZ; procedure, shortened: as §3
P388 = experiment: Cytotoxicity against mouse P388 cells; type: functional; details: read-out: ED50 (the source's name)
Penicillium oxalicum [23] = experiment: Antimicrobial activity against Penicillium oxalicum at 10 ug; type: functional; details: read-out: IZ; procedure, shortened: as §3
Micrococcus luteus [24] = experiment: Antimicrobial activity against Micrococcus luteus at 5 ug; type: functional, organism-based; procedure, shortened: as §3
Bacillus subtilis [25] = experiment: Antimicrobial activity against Bacillus subtilis at 5 ug; type: functional, organism-based; procedure, shortened: as §3
[26] = Cytotoxicity against human MEL-2 cells; type: functional; details: MEL2, read-out: ED50 (the source's name)
Lu1 = experiment: Cytotoxicity against human Lu1 cells; type: functional; details: read-out: ED50 (the source's name)
[27] = target: Human immunodeficiency virus type 1 reverse transcriptase (Human immunodeficiency virus 1, UniProt Q72547); experiment: Inhibition of HIV1 RT at 200 uM
Procedure, shortened: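 HIV-1 reverse transcriptase inhibition was measured in an ELISA-based system.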

Penicillium oxalicum [28] = experiment: Antimicrobial activity against Penicillium oxalicum at 0.01 ug; type: functional; procedure, shortened: as §3
[29] = Inhibition of TK assessed as residual activity at 200 ug/ml
Procedure, shortened: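 The enzyme was tyrosine kinase p56lck, with test compounds at 200 μg/mL. The read-out is the remaining enzyme activity.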

Penicillium oxalicum [30] = experiment: Antimicrobial activity against Penicillium oxalicum at 0.1 ug; type: functional; details: read-out: IZ; procedure, shortened: as §3
Bacillus subtilis [31] = experiment: Antimicrobial activity against Bacillus subtilis at 0.1 ug; type: functional, organism-based; procedure, shortened: as §3

| SMILES | selectivity ratio [1] | EC50 (KB [2]) [µg/mL] | IC50 (Plasmodium falciparum [4]) [µg/mL] | IC50 (Plasmodium falciparum [5]) [µg/mL] | Activity (Micrococcus luteus [6]) | Activity (Escherichia coli [7]) | EC50 (KB [8]) [µg/mL] | Activity (Micrococcus luteus [9]) | Activity (Bacillus subtilis [10]) | Activity (Escherichia coli [11]) | EC50 (ZR-75-1) [µg/mL] | EC50 (LNCaP) [µg/mL] | zone of inhibition at 5 µg/disc (Penicillium oxalicum [12]) [mm] | Activity (Escherichia coli [13]) | Activity (Escherichia coli [14]) | Activity (Bacillus subtilis [16]) | Activity (Micrococcus luteus [20]) | EC50 (KB [21]) [µg/mL] | zone of inhibition at 10 µg/disc (Penicillium oxalicum [23]) [mm] | Activity (Micrococcus luteus [24]) | further results |
| --- | --- | --- | --- | --- | --- | --- | --- | --- | --- | --- | --- | --- | --- | --- | --- | --- | --- | --- | --- | --- | --- |
| OC(c1cc(C(F)(F)F)nc2c(C(F)(F)F)cccc12)C1CCCCN1 (stereo unspecified) [MEFLOQUINE] | 710 | 3.5 (≈ 9.25 µM) | 0.005 (≈ 0.0132 µM) | 0.001 (≈ 0.00264 µM) | – | – | – | – | – | – | – | – | – | – | – | – | – | – | – | – | selectivity ratio [3]: 4380 |
| CCCCC1=C(Br)/C(=C/Br)OC1=O | – | > 20 | – | – | inactive | inactive | > 20 | Active | Active | inactive | 10.2 (≈ 32.9 µM) | 7.3 (≈ 23.5 µM) | 3 | inactive | Active | inactive | Active | > 20 | 3 | Active | EC50 (HT-1080): 2.2 µg/mL (≈ 7.1 µM); Activity (Plasmodium falciparum [15]): >50%; EC50 [17]: 10 µg/mL (≈ 32.3 µM); EC50 [18]: 9.8 µg/mL (≈ 31.6 µM); EC50 [19]: > 20 µg/mL; EC50 (A-431): > 20 µg/mL; Activity (Penicillium oxalicum [22]): inactive; EC50 (P388): > 5 µg/mL; Activity (Bacillus subtilis [25]): inactive; EC50 [26]: 5.3 µg/mL (≈ 17.1 µM); EC50 (Lu1): > 20 µg/mL |
| CCC[C@@H](O)C1=C(Br)C(=C(Br)Br)OC1=O | < 1 | 0.5 (≈ 1.23 µM) | 2.8 (≈ 6.92 µM) | > 10 | Active | inactive | 9.5 (≈ 23.5 µM) | Active | Active | inactive | 0.3 (≈ 0.741 µM) | 6.7 (≈ 16.5 µM) | 23 | Active | Active | Active | Active | 0.6 (≈ 1.48 µM) | 20 | Active | IC50 [27]: 700 µM; zone of inhibition at 0.01 µg/disc (Penicillium oxalicum [28]; read-out: IZ): 4 mm; zone of inhibition at 1 µg/disc (Penicillium oxalicum [22]): 17 mm; Activity [29]: 4.5%; Activity (Bacillus subtilis [25]): Active; EC50 (Lu1): 1.7 µg/mL (≈ 4.2 µM) |
| C=C[C@H]1CN2CC[C@H]1C[C@H]2[C@H](O)c1ccnc2ccc(OC)cc12 [QUININE] | > 1830 | > 20 | 0.011 (≈ 0.0339 µM) | 0.029 (≈ 0.0894 µM) | – | – | – | – | – | – | – | – | – | – | – | – | – | – | – | – | selectivity ratio [3]: > 700 |
| CCC[C@@H](OC(C)=O)C1=C(Br)/C(=C/I)OC1=O | < 1 | 0.1 (≈ 0.241 µM) | 4.6 (≈ 11.1 µM) | > 10 | Active | inactive | 0.2 (≈ 0.482 µM) | Active | Active | inactive | < 0.1 | 2 (≈ 4.82 µM) | 21 | Active | Active | Active | Active | 3.6 (≈ 8.67 µM) | 17 | Active | IC50 [27]: 700 µM; zone of inhibition at 0.1 µg/disc (Penicillium oxalicum [30]): 6 mm; Activity (Penicillium oxalicum [28]): inactive; zone of inhibition at 1 µg/disc (Penicillium oxalicum [22]): 9 mm; Activity (Bacillus subtilis [25]): Active; EC50 (Lu1): 1.5 µg/mL (≈ 3.61 µM); Activity (Bacillus subtilis [31]): inactive |
